Measurements: ChEMBL document CHEMBL1155079, “N-Hydroxypyrazolyl glycine derivatives as selective N-methyl-D-aspartic acid receptor ligands” (J Med Chem, 2008)
Activity calls are given as the source filed them. No cut-off for these calls is given here.

Assays:
Glutamate NMDA receptor = test: Displacement of [3H]CGP39653 from NMDA receptor in rat cortical synaptosome; format: tissue-based, Brain
[1] = target: Glutamate NMDA receptor; Grin1/Grin2b (Rattus norvegicus, UniProt P35439+Q00960); test: Activity at rat recombinant NR1/NR2B receptor expressed in Xenopus oocytes assessed as effect on glutamate-induced current by two voltage clamp electrophysiology; format: cell-based, Oocyte
Outline: (§1)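 Two-electrode voltage clamp on Xenopus oocytes injected with cRNA for NR1 plus the named NR2 subunit. Holding potential −60 to −40 mV. Continuous perfusion at 23 °C with 90 NaCl, 0.5 BaCl2, 1 KCl, 0.01 EDTA, 10 HEPES (mM), pH 7.6, with 20 μM glycine present throughout. Concentration–response data from each oocyte fitted to the Hill equation; mean ± SEM of logEC50 and nH.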

[2] = Displacement of [3H]KAIN from KA receptor in rat cortical synaptosome; format: tissue-based, Brain
[3] = Displacement of [3H]AMPA from AMPA receptor in rat cortical synaptosome; format: tissue-based, Brain
Outline: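 Binding to rat cortical synaptosome membranes using 5 nM [3H]AMPA (45.5 Ci/mmol) as radioligand.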

[4] = target: Glutamate NMDA receptor; Grin1/Grin2b (Rattus norvegicus) (UniProt P35439+Q00960); test: Activity at rat recombinant NR1/NR2B receptor expressed in Xenopus oocytes by two voltage clamp electrophysiology relative to glutamate; format: cell-based; conditions: Oocyte
Outline: as §1, with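 “nH. Relative Imax = fitted agonist Imax / maximal glutamate response in the same recording.” for “nH.”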

[5] = target: Ionotropic glutamate receptor NMDA 1/2D (Rattus norvegicus, UniProt P35439+Q62645); test: Activity at rat NR1/NR2D receptor expressed in Xenopus oocytes assessed as effect on glutamate-induced current by two voltage clamp electrophysiology; format: cell-based, Oocyte; outline: as §1
[6] = target: Glutamate NMDA receptor; Grin1/Grin2c (Rattus norvegicus) (UniProt P35439+Q00961); test: Activity at rat recombinant NR1/NR2C receptor expressed in Xenopus oocytes by two voltage clamp electrophysiology relative to glutamate; format: cell-based; conditions: Oocyte
Outline: as §1, with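 “nH. Relative Imax = fitted agonist Imax / maximal glutamate response in the same recording.” for “nH.”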

[7] = target: T1, Glutamate NMDA receptor; Grin1/Grin2a (Rattus norvegicus) (UniProt P35439+Q00959); test: Activity at rat recombinant NR1/NR2A receptor expressed in Xenopus oocytes by two voltage clamp electrophysiology relative to glutamate; format: cell-based; conditions: Oocyte
Outline: as §1, with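 “nH. Relative Imax = fitted agonist Imax / maximal glutamate response in the same recording.” for “nH.”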

[8] = target: Glutamate NMDA receptor; Grin1/Grin2c (Rattus norvegicus, UniProt P35439+Q00961); test: Activity at rat recombinant NR1/NR2C receptor expressed in Xenopus oocytes assessed as effect on glutamate-induced current by two voltage clamp electrophysiology; format: cell-based, Oocyte; outline: as §1
[9] = target: T1, Glutamate NMDA receptor; Grin1/Grin2a (Rattus norvegicus); test: (§2) Activity at rat recombinant NR1/NR2A receptor expressed in Xenopus oocytes assessed as effect on glutamate-induced current by two voltage clamp electrophysiology; format: cell-based; conditions: Oocyte; outline: as §1
[10] = target: Ionotropic glutamate receptor NMDA 1/2D (Rattus norvegicus) (UniProt P35439+Q62645); test: Activity at rat NR1/NR2D receptor expressed in Xenopus oocytes by two voltage clamp electrophysiology relative to glutamate; format: cell-based; conditions: Oocyte
Outline: as §1, with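 “nH. Relative Imax = fitted agonist Imax / maximal glutamate response in the same recording.” for “nH.”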

[11] = target: Glutamate NMDA receptor; Grin1/Grin2a (Rattus norvegicus, UniProt P35439+Q00959); test: as §2; format: cell-based, Oocyte; outline: as §1

| SMILES | Ki (Glutamate NMDA receptor) [µM] | EC50 [1] [µM] | IC50 [2] [µM] | IC50 [3] [µM] | Imax [4] | EC50 [5] [µM] | Imax [6] | Activity [7] | EC50 [8] [µM] | Activity [9] | Imax [10] | Imax [7] | EC50 [11] [µM] |
| --- | --- | --- | --- | --- | --- | --- | --- | --- | --- | --- | --- | --- | --- |
| CCCc1cnn(O)c1[C@@H](N)C(=O)O | 6.9 | 63 | > 100 | > 100 | 0.09 |  |  |  |  |  |  |  |  |
| CCc1cnn(O)c1[C@@H](N)C(=O)O | 4.4 | 34 | > 100 | > 100 | 0.46 |  |  |  |  |  |  |  |  |
| CC(C)c1cnn(O)c1[C@H](N)C(=O)O | > 100 |  | > 100 | > 100 |  |  |  |  |  |  |  |  |  |
| Cc1cnn(O)c1[C@@H](N)C(=O)O | 2.2 | 36 | > 100 | > 100 | 0.23 |  |  |  |  |  |  |  |  |
| N[C@H](C(=O)O)c1c(Cl)cnn1O | 25 |  | > 100 | > 100 |  |  |  |  |  |  |  |  |  |
| Cc1cnn(O)c1[C@H](N)C(=O)O | > 100 |  | > 100 | > 100 |  |  |  |  |  |  |  |  |  |
| CC(C)c1cnn(O)c1[C@@H](N)C(=O)O | 13 |  | > 100 | > 100 |  |  |  |  |  |  |  |  |  |
| N[C@@H](C(=O)O)c1c(Cl)cnn1O | 2.9 | 58 |  |  | 0.33 |  |  |  |  |  |  |  |  |
| N[C@H](C(=O)O)c1ccnn1O | > 100 |  | > 100 | > 100 |  |  |  |  |  |  |  |  |  |
| N[C@@H](C(=O)O)c1ccnn1O | 2.2 | 14 | > 100 | > 100 | 0.61 |  |  |  |  |  |  |  |  |
| CCc1cnn(O)c1[C@H](N)C(=O)O | > 100 |  | > 100 | > 100 |  |  |  |  |  |  |  |  |  |
| CCCc1cnn(O)c1[C@H](N)C(=O)O | > 100 |  | > 100 | > 100 |  |  |  |  |  |  |  |  |  |
| CCCc1cnn(O)c1C(N)C(=O)O (racemic) | 14 | 105 | > 100 | > 100 | 0.06 | 153 | 0.22 | inactive | 429 | inactive | 0.37 |  |  |
| Cc1cnn(O)c1C(N)C(=O)O (racemic) | 22 |  | > 100 | > 100 |  |  |  |  |  |  |  |  |  |
| NC(C(=O)O)c1ccnn1O (racemic) | 10 | 48 | > 100 | > 100 | 0.58 |  | 0.52 |  | 54 |  |  | 0.45 | 82 |
| CCc1cnn(O)c1C(N)C(=O)O (racemic) | 13 | 68 | > 100 | > 100 | 0.45 | 43 | 0.52 |  | 91 |  | 0.7 | 0.05 | 47 |
| NC(C(=O)O)c1c(Cl)cnn1O (racemic) | 2.9 | 149 | > 100 | > 100 | 0.29 | 152 | 0.55 |  | 255 |  | 0.73 | 0.07 | 565 |
| CC(C)c1cnn(O)c1C(N)C(=O)O (racemic) | 20 |  | > 100 | > 100 |  |  |  |  |  |  |  |  |  |
| CN[C@H](CC(=O)O)C(=O)O [N-METHYL-D-ASPARTIC ACID (NMDA)] |  | 22 |  |  | 0.77 | 8.3 | 0.73 |  | 23 |  | 0.8 | 0.9 | 75 |
